Legend:
MCF7 = test: Cytotoxicity against human MCF7 cells after 72 hrs by MTT assay; format: cell-based; conditions: MCF7, 72 h
How it was run: (§1)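 Human tumour lines MCF7 (breast), HeLa (cervical carcinoma) and A549 (lung adenocarcinoma) were tested by MTT assay for cytotoxicity, with doxorubicin as the positive control.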

[1] = Therapeutic index, ratio of CC50 for human C8166 cells to EC50 for HIV1 3B infected in human MT4 cells; format: toxicity, cell-based; conditions: read-out: Ratio CC50/EC50
How it was run: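 TI was computed as CC50/EC50. CC50 came from an MTT cytotoxicity assay on C8166 cells, and EC50 from inhibition of HIV-1 cytopathic effect, with AZT as the positive control.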

[2] = system: Human immunodeficiency virus 1; test: Antiviral activity against HIV1 3B infected in human MT4 cells assessed as reduction in virus-induced cytopathic effect by measuring number of syncytia after 3 days by inverted microscopic method; format: functional, organism-based; conditions: Human immunodeficiency virus 1, 3B, MT4, 72 h
How it was run: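 Anti-HIV-1 activity was scored as inhibition of viral cytopathic effect, and EC50 was taken as the 50% effective concentration. AZT (3′-azido-3′-deoxythymidine) was run as the positive control.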

HeLa = test: Cytotoxicity against human HeLa cells after 72 hrs by MTT assay; format: cell-based; how it was run: as §1
A549 = test: Cytotoxicity against human A549 cells after 72 hrs by MTT assay; format: cell-based; conditions: A549, 72 h; how it was run: as §1
[3] = Cytotoxicity against human C8166 cells after 72 hrs by MTT assay; format: cell-based
How it was run: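 C8166 cells were tested for cytotoxicity by MTT assay, with CC50 defined as the 50% cytotoxic concentration.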

Structure (SMILES)	IC50 (MCF7)	selectivity ratio [1]	EC50 [2]	IC50 (HeLa)	IC50 (A549)	CC50 at 72 h [3]
C/C(=C\C(=O)O)CC[C@@]1(C)[C@H](C)CC[C@]2(C)[C@@H]1CC[C@@H](O)[C@]2(C)O	> 10 µM	> 7.3	27.4 µM	> 10 µM	> 10 µM	> 200 µM
CC(=O)[C@]1(C)CC[C@@H](C)[C@](C)(CC/C(C)=C/C(=O)O)[C@H]1CC(=O)O	> 10 µM	> 16.4	12.2 µM	> 10 µM	> 10 µM	> 200 µM
CC1=C(C(=O)O)C[C@@H]2[C@@](C)(CC/C(=C/C(=O)O)CO)[C@H](C)CC[C@@]12C	> 10 µM	> 8.5	23.1 µM	> 10 µM	> 10 µM	> 200 µM
CC1=CC(=O)C[C@@H]2[C@@](C)(CC/C(=C\C(=O)O)C(=O)O)[C@H](C)CC[C@@]12C	> 10 µM	> 5.7	35.2 µM	> 10 µM	> 10 µM	> 200 µM
CO[C@@H]1OC(=O)C=C1CC[C@@]1(C)[C@H](C)CC[C@@]2(C)C(C)=C(C=O)C[C@H]12	> 10 µM	> 11.9	16.8 µM	> 10 µM	> 10 µM	> 200 µM
C[C@@H]1CC[C@@]2(C)C(C(=O)O)=CCC[C@@H]2[C@@]1(C)CC/C(=C\C(=O)O)C(=O)O	> 10 µM	> 16.4	19.8 µM	> 10 µM	> 10 µM	> 200 µM
Cc1cn([C@H]2C[C@H](N=[N+]=[N-])[C@@H](CO)O2)c(=O)[nH]c1=O [ZIDOVUDINE]		338000	0.02 µM			5230 µM
